Each structure is given as a SMILES string. Some results are limits rather than exact numbers.

Data set [1] can be described thus: Cytotoxicity against human HuH7 cells. The data set is classed as cell-based, Huh-7.
The subject of the next data set is Hepatitis C virus. Nature of the data set: Antiviral activity against HCV genotype 1b in Huh7 cells assessed as inhibition of viral replication by cell-based replicon assay. It counts as functional, organism-based, Hepacivirus hominis. The following applies: Huh-7.
Another data set concerns Carboxypeptidase A. Nature of the data set: Half life in carboxypeptidase A assay.
The test system of a further data set is Caco-2. Nature of the data set: (§1) Permeability across human Caco-2 cells from apical to basolateral side in human Caco2 cell membrane. It counts as ADME, cell-based. The method, boiled down:
(§2)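 Caco-2 monolayers were grown for 27 days (resistance 600 ohms/cm²). Apical-to-basal transport was measured as % transported in 80 min, with permeability expressed in cm/s.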
A general note: Passage across Caco-2 layers is used to estimate intestinal permeability.

A further data set relates to Hepatocyte. In words: Cmax in primary human hepatocytes after 2uM treatment. It counts as ADME, cell-based. In short, it runs like this: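 Primary human hepatocytes were incubated with 2 µM compound. Intracellular 2′-C-methyl guanosine triphosphate was measured over 48 h and expressed as pmol/10⁶ cells. Cmax and decay half-life were estimated from the time course.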

The nature of data set [2]: as §1. It counts as ADME, cell-based. The following applies: read-out: permeability. The method, boiled down: as §2
Setting [3] is: human, HuH7 cells, read-out: CC50.

As to `COc1nc(N)nc2c1ncn2[C@@H]1O[C@H](COP(=O)(N[C@@H](CC(C)C)C(=O)OCC(C)(C)C)Oc2cccc3ccccc23)[C@@H](O)[C@@]1(C)O` (stereo partly drawn), the CC50 (as a rule, the concentration giving 50% cytotoxicity) in data set [1] (Homo sapiens, Huh-7) was found to be 14 µM. Moreover, in the data set on Hepatitis C virus, the EC50 (as a rule, the concentration giving half of the maximal effect) stood at 0.07 µM and the EC90 (usually the concentration at which the effect reaches the 90% level) was 0.23 µM.

Regarding `COc1nc(N)nc2c1ncn2[C@@H]1O[C@H](CO[P@@](=O)(N[C@@H](C)C(=O)OCC(C)(C)C)Oc2cccc3ccccc23)[C@@H](O)[C@@]1(C)O`, the half-life (in general, the time needed for the level to fall by half in the phase considered) with Carboxypeptidase A stood at 20 min.

`COc1nc(N)nc2c1ncn2[C@@H]1O[C@H](COP(=O)(N[C@@H](C)C(=O)OCCC(C)(C)C)Oc2cccc3ccccc23)[C@@H](O)[C@@]1(C)O` (stereo partly drawn): the CC50 in data set [1] (Homo sapiens, Huh-7) was 14 µM. Also, in the data set with Hepatitis C virus, the EC50 is 0.02 µM and the EC90 amounted to 0.08 µM.

On to `CCCOC(=O)[C@H](C)NP(=O)(OC[C@H]1O[C@@H](n2cnc3c(OC)nc(N)nc32)[C@](C)(O)[C@@H]1O)Oc1cccc2ccccc12` (stereo partly drawn), for which, in data set [1] (Homo sapiens, Huh-7), the CC50 came to 13 µM. Further, in the data set on Hepatitis C virus, the EC50 turned out to be 0.03 µM and the EC90 amounted to 0.1 µM.

`COc1nc(N)nc2c1ncn2[C@@H]1O[C@H](COP(=O)(N[C@H](C)C(=O)OCC(C)(C)C)Oc2cccc3ccccc23)[C@@H](O)[C@@]1(C)O` (stereo partly drawn) gave a CC50 in data set [1] (Homo sapiens, Huh-7) of 51 µM. Moreover, in the data set on Hepatitis C virus, the EC50 is 0.24 µM and the EC90 worked out at 0.58 µM.

In data set [1] (Homo sapiens, Huh-7), `COc1nc(N)nc2c1ncn2[C@@H]1O[C@H](CO)[C@@H](O)[C@@]1(C)O` [BETA-2'-C-METHYL-6-O-METHYL GUANOSINE] returned a CC50 of more than 100 µM. Further, in the data set on Hepatitis C virus, the EC50 is 5.2 µM and the EC90 amounted to 21 µM.

In the data set with Carboxypeptidase A, `COc1nc(N)nc2c1ncn2[C@@H]1O[C@H](CO[P@](=O)(N[C@@H](C)C(=O)OCC(C)(C)C)Oc2cccc3ccccc23)[C@@H](O)[C@@]1(C)O` gave a half-life of 17 min.

With `C[C@H](NP(=O)(OC[C@H]1O[C@@H](n2cnc3c(=O)[nH]c(N)nc32)[C@](C)(O)[C@@H]1O)Oc1cccc2ccccc12)C(=O)OCC(C)(C)C` (stereo partly drawn), the permeability with Caco-2 is reported as less than 0.5%. Also, the CC50 in data set [1] (setting [3]) was more than 100 µM. In addition, in the data set with Hepatitis C virus, the EC50 stood at 0.072 µM and the EC90 was found to be 0.27 µM.

For the compound `COc1nc(N)nc2c1ncn2[C@@H]1O[C@H](COP(=O)(N[C@@H](CCSC)C(=O)OCC(C)(C)C)Oc2cccc3ccccc23)[C@@H](O)[C@@]1(C)O` (stereo partly drawn), half-maximal cytotoxicity in data set [1] (Homo sapiens, Huh-7) (CC50) was put at 28 µM. Besides, in the data set with Hepatitis C virus, the EC50 was 0.06 µM and the EC90 turned out to be 0.19 µM.

In data set [1] (Homo sapiens, Huh-7), `COc1nc(N)nc2c1ncn2[C@@H]1O[C@H](COP(=O)(N[C@@H](C)C(=O)OC2CCCC2)Oc2cccc3ccccc23)[C@@H](O)[C@@]1(C)O` (stereo partly drawn) registered a CC50 of 9 µM. Moreover, in the data set on Hepatitis C virus, the EC50 was 0.03 µM and the EC90 came out at 0.08 µM.

With `COc1nc(N)nc2c1ncn2[C@@H]1O[C@H](COP(=O)(N[C@@H](C)C(=O)OCC(C)(C)C)Oc2cccc3ccccc23)[C@@H](O)[C@@]1(C)O` (stereo partly drawn) [BMS-986094], the Cmax_triphosphate in the data set on Hepatocyte is listed as 80 pmol/10^6cells. The permeability in the data set with Caco-2 was 2.7%. The CC50 in data set [1] (setting [3]) amounted to 7 µM. For the same compound, in the data set with Hepatitis C virus, the EC50 came out at 0.01 µM and the EC90 was determined as 0.04 µM.

As to `COc1nc(N)nc2c1ncn2[C@@H]1O[C@H](COP(=O)(N[C@H](C(=O)OCC(C)(C)C)C(C)C)Oc2cccc3ccccc23)[C@@H](O)[C@@]1(C)O` (stereo partly drawn), the midpoint of cytotoxicity in data set [1] (Homo sapiens, Huh-7), the CC50, lay at 33 µM. Moreover, in the data set on Hepatitis C virus, the EC50 was 0.19 µM and the EC90 turned out to be 0.64 µM.

In turn, `COc1nc(N)nc2c1ncn2[C@@H]1O[C@H](COP(=O)(N[C@@H](C)C(=O)OC2CCCCC2)Oc2cccc3ccccc23)[C@@H](O)[C@@]1(C)O` (stereo partly drawn) displayed a cytotoxic concentration (CC50) in data set [1] (Homo sapiens, Huh-7) of 6 µM. Also, in the data set with Hepatitis C virus, the EC50 came out at 0.03 µM and the EC90 was determined as 0.09 µM.

As to `COc1nc(N)nc2c1ncn2[C@@H]1O[C@H](COP(=O)(N[C@@H](C)C(=O)OCc2ccccc2)Oc2cccc3ccccc23)[C@@H](O)[C@@]1(C)O` (stereo partly drawn), the Papp A→B in data set [2] is 40.2 nm/s. This compound gave a CC50 in data set [1] (Homo sapiens, Huh-7) of 12 µM. In the data set on Hepatitis C virus, the concentration for a half-maximal effect (EC50) was determined as 0.03 µM and the EC90 was 0.1 µM.

`CC[C@H](C)[C@H](NP(=O)(OC[C@H]1O[C@@H](n2cnc3c(OC)nc(N)nc32)[C@](C)(O)[C@@H]1O)Oc1cccc2ccccc12)C(=O)OCC(C)(C)C` (stereo partly drawn): it took 18 µM to reach half-maximal cytotoxicity in data set [1] (Homo sapiens, Huh-7) (CC50). Also, in the data set on Hepatitis C virus, the EC50 was found to be 0.86 µM and the EC90 is 2.53 µM.

In the case of `COc1nc(N)nc2c1ncn2[C@@H]1O[C@H](COP(=O)(N[C@@H](C)C(=O)OC(C)C)Oc2cccc3ccccc23)[C@@H](O)[C@@]1(C)O` (stereo partly drawn), in data set [1] (Homo sapiens, Huh-7), the CC50 was more than 100 µM. Besides, in the data set on Hepatitis C virus, the EC50 worked out at 0.54 µM and the EC90 came to 1.7 µM.

Source of the values: ChEMBL document CHEMBL1208776, “Design, synthesis and evaluation of a novel double pro-drug: INX-08189. A new clinical candidate for hepatitis C virus” (Bioorg Med Chem Lett, 2010).
